Assay results published in ChEMBL document CHEMBL4028907, “Semisynthesis and Biological Evaluation of Xanthone Amphiphilics as Selective, Highly Potent Antifungal Agents to Combat Fungal Resistance” (J Med Chem, 2017).
Values after ≈ are worked out from the molar mass of the structure shown. Active and inactive are the calls of the source. The calls are words filed in the database; no cut-off is given here.

How the values were obtained:
[1] = test system: Candida albicans; assay: Antifungal activity against Candida albicans ATCC 10231 after 24 hrs by two fold serial dilution method; assay type: functional; conditions: ATCC 10231, 24 h
In short: (§1)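 Candida grown on Sabouraud dextrose agar at 35 °C for 24 h, adjusted to ~5×10^3 CFU/mL. Two-fold dilutions from 100 to 0.78 μg/mL in Sabouraud dextrose broth, incubated at 35 °C for 24 h. MIC is the lowest concentration inhibiting growth by eye and by OD600. CLSI-based with minor modifications.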

[2] = test system: Candida albicans; assay: Antifungal activity against drug resistant Candida albicans DF2672R after 24 hrs by two fold serial dilution method; assay type: functional; in short: as §1
[3] = Selectivity index, ratio of HC50 for New Zealand white rabbit RBC to MIC for Candida albicans ATCC 10231
[4] = test system: Staphylococcus aureus; assay: Antibacterial activity against Staphylococcus aureus DM4001R by two fold serial dilution method; assay type: functional
In short: (§2)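 Broth microdilution (CLSI, minor modifications) in Sabouraud dextrose, Mueller−Hinton or RPMI 1640 broth; two-fold serial dilutions of compound from stock to final 100 to 0.78 μg/mL. MIC taken as lowest concentration giving no visible growth.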

[5] = test system: Bacillus cereus; assay: Antibacterial activity against Bacillus cereus ATCC11778 by two fold serial dilution method; assay type: functional; in short: as §2
[6] = test system: Klebsiella pneumoniae; assay: Antibacterial activity against Klebsiella pneumoniae DM4299 by two fold serial dilution method; assay type: functional; in short: as §2
[7] = test system: Pseudomonas aeruginosa; assay: Antibacterial activity against Pseudomonas aeruginosa DM23155 by two fold serial dilution method; assay type: functional; in short: as §2
[8] = test system: Candida albicans; assay: Antifungal activity against Candida albicans DF1976R after 24 hrs by two fold serial dilution method; assay type: functional; in short: as §1
[9] = test system: Candida albicans; assay: Antifungal activity against Candida albicans ATCC90028 after 24 hrs by two fold serial dilution method; assay type: functional; conditions: ATCC90028, 24 h; in short: as §1
[10] = test system: Candida albicans; assay: Antifungal activity against Candida albicans ATCC24433 after 24 hrs by two fold serial dilution method; assay type: functional; conditions: ATCC24433, 24 h; in short: as §1
[11] = test system: Candida albicans; assay: Antifungal activity against Candida albicans ATCC11651 after 24 hrs by two fold serial dilution method; assay type: functional; conditions: ATCC11651, 24 h; in short: as §1
[12] = test system: Fusarium solani; assay: Antifungal activity against Fusarium solani 52628 after 48 hrs by two fold serial dilution method; assay type: functional; conditions: Fusarium solani, 52628, 48 h
In short: (§3)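 Moulds grown on potato dextrose agar, 30 °C, 4 days; inoculum adjusted to about 5×10^3 CFU/mL. Two-fold serial dilutions in RPMI-1640 broth, 100 to 0.78 μg/mL final, mixed with equal volume of cell suspension; incubated 30 °C, 48 h. MIC = lowest concentration inhibiting growth, judged visually and by OD530.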

[13] = test system: Fusarium solani; assay: Antifungal activity against Fusarium solani 62877 after 48 hrs by two fold serial dilution method; assay type: functional; conditions: Fusarium solani, 62877, 48 h; in short: as §3
[14] = test system: Fusarium solani; assay: Antifungal activity against Fusarium solani MYA3636 after 48 hrs by two fold serial dilution method; assay type: functional; conditions: MYA3636, 48 h; in short: as §3
[15] = test system: Fusarium solani; assay: Antifungal activity against Fusarium solani 46492 after 48 hrs by two fold serial dilution method; assay type: functional; conditions: Fusarium solani, 46492, 48 h; in short: as §3
[16] = test system: Aspergillus brasiliensis; assay: Antifungal activity against Aspergillus brasiliensis TCC16404 after 48 hrs by two fold serial dilution method; assay type: functional; conditions: TCC16404, 48 h; in short: as §3
[17] = test system: Aspergillus flavus; assay: Antifungal activity against Aspergillus flavus TCC 204304 after 48 hrs by two fold serial dilution method; assay type: functional; conditions: TCC 204304, 48 h; in short: as §3
[18] = test system: Aspergillus flavus; assay: Antifungal activity against Aspergillus flavus TCC MYA3631 after 48 hrs by two fold serial dilution method; assay type: functional; conditions: TCC MYA3631, 48 h; in short: as §3
[19] = test system: Aspergillus fumigatus; assay: Antifungal activity against Aspergillus fumigatus TCC MYA3626 after 48 hrs by two fold serial dilution method; assay type: functional; conditions: TCC MYA3626, 48 h; in short: as §3
[20] = test system: Aspergillus fumigatus; assay: Antifungal activity against Aspergillus fumigatus TCC 90906 after 48 hrs by two fold serial dilution method; assay type: functional; conditions: TCC 90906, 48 h; in short: as §3
[21] = test system: Candida albicans; assay: Synergistic antifungal activity against drug resistant Candida albicans DF2672R after 24 hrs in presence of itraconazole by checkerboard assay; assay type: functional
In short: (§4)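 Checkerboard combination of each compound with a second antifungal, following a previously reported procedure. FIC = MIC of A in combination/MIC of A alone + MIC of B in combination/MIC of B alone.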

[22] = test system: Candida albicans; assay: Synergistic antifungal activity against drug resistant Candida albicans DF2672R after 24 hrs in presence of miconazole by checkerboard assay; assay type: functional; in short: as §4
[23] = test system: Candida albicans; assay: Synergistic antifungal activity against drug resistant Candida albicans DF2672R after 24 hrs in presence of terbinafine by checkerboard assay; assay type: functional; in short: as §4
[24] = test system: Candida albicans; assay: Synergistic antifungal activity against drug resistant Candida albicans DF2672R after 24 hrs in presence of posaconazole by checkerboard assay; assay type: functional; in short: as §4
[25] = test system: Candida albicans; assay: Synergistic antifungal activity against drug resistant Candida albicans DF2672R after 24 hrs in presence of natamycin by checkerboard assay; assay type: functional; in short: as §4
[26] = test system: Candida albicans; assay: Synergistic antifungal activity against drug resistant Candida albicans DF2672R after 24 hrs in presence of amphotericin B by checkerboard assay; assay type: functional; in short: as §4
[27] = test system: Candida albicans; assay: Fungicidal activity against drug resistant Candida albicans DF2672R after 0.5 to 24 hrs by time kill assay; assay type: functional
In short: (§5)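 Cells at 10^5–10^6 CFU/mL exposed to 1×, 2×, 4× or 8× MIC at 35 °C. Samples taken at 0.5, 1, 2, 4, 8 and 24 h, serially diluted in PBS and plated on SDA. CFU counted after 24 h at 35 °C; biological replicates.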

[28] = test system: Candida albicans; assay: Fungicidal activity against drug resistant Candida albicans DF2672R at 8 times MIC after 4 hrs by time kill assay relative to control; assay type: functional; in short: as §5
[29] = test system: Candida albicans; assay: Ratio of MIC against drug resistant Candida albicans DF2672R measured after 30 passages to MIC against drug resistant Candida albicans DF2672R measured before 30 passages by two fold serial dilution method; assay type: functional
In short: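 Serial passage: cells from duplicate tubes at 0.5× MIC adjusted to ~5×10^3 CFU/mL and used as the inoculum for the next broth microdilution MIC, 24 h at 35 °C. Repeated for 27–30 passages, with biological replicates.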

[30] = test system: Fusarium oxysporum; assay: Antifungal activity against Fusarium oxysporum MYA3461 after 48 hrs by two fold serial dilution method; assay type: functional; conditions: MYA3461, 48 h; in short: as §3
[31] = test system: Fusarium oxysporum; assay: Antifungal activity against Fusarium oxysporum 64530 after 48 hrs by two fold serial dilution method; assay type: functional; conditions: Fusarium oxysporum, 64530, 48 h; in short: as §3
[32] = Cytotoxicity against human corneal fibroblasts assessed as cell viability up to 100 uM after 4 hrs by LDH assay relative to control; assay type: cell-based, Corneal fibroblast; conditions: read-out: Activity
In short: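 LDH release assay on human corneal fibroblasts seeded at 10000 cells per well, exposed to a range of compound concentrations up to 100 μM. 1% Triton X-100 served as positive control and 0.5% DMSO as negative control; biological replicates.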

[33] = test system: Candida albicans; assay: Induction of membrane permiablization in drug resistant Candida albicans DF2672R at 4 times MIC after 1 to 2 hrs by SYTOX green dye based spectrofluorometric assay; assay type: functional
In short: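 Overnight cultures washed and resuspended in PBS at OD600 0.2, then loaded with 0.3 μM SYTOX Green in the dark. After the signal stabilised, compound in PBS/DMF was added (final DMF 0.5%; 0.5% DMF as control). Fluorescence (ex 504/em 523 nm) followed continuously for 1–2 h; biological replicates.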

[34] = test system: Lipid bilayer; assay: Induction of membrane permiablization in calcein loaded DOPC/DOPE/PI large unilamellar vesicles assessed as calcein leakage at 1:4 compound to lipid ratio after 1 to 2 hrs by fluorescence assay relative to control
In short: (§6)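 LUVs (DOPC/DOPE/PI 2:1:1 with 15 wt % ergosterol, about 100 nm) made by film hydration and extrusion, loaded with 80 mM calcein in HEPES buffer pH 7.4. Free dye removed by G-50 column. Compound added in 0.5% DMF at 50 μM final phospholipid. Emission read at 520 nm (excitation 490 nm); leakage normalized to 1% Triton X-100.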

[35] = test system: Lipid bilayer; assay: Induction of membrane permiablization in calcein loaded DOPC/DOPE/PI large unilamellar vesicles assessed as calcein leakage at 1:8 compound to lipid ratio after 1 to 2 hrs by […] fluorescence assay relative to control; in short: as §6
[36] = test system: Staphylococcus aureus; assay: Antibacterial activity against methicillin resistant Staphylococcus aureus DM21455 by two fold serial dilution method; assay type: functional
In short: (§7)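 Broth microdilution per CLSI guidelines with minor modifications, run in Mueller−Hinton broth; MIC is the lowest concentration giving no visible growth.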

[37] = test system: Staphylococcus aureus; assay: Antibacterial activity against methicillin resistant Staphylococcus aureus DM9808R by two fold serial dilution method; assay type: functional; in short: as §7

`CCCCN(CCCC)CC(O)COc1cc2oc3cc(OCC(O)CN(CCCC)CCCC)c(OC)c(CC=C(C)C)c3c(=O)c2c(O)c1CC=C(C)C` (configuration not stated) showed an MIC [1] of 3.13 µg/mL (≈ 4.01 µM), an MIC [2] of 3.13 µg/mL (≈ 4.01 µM) and a Selectivity Index [3] greater than 128. The MIC [4] was greater than 50 µg/mL, the MIC [5] was greater than 50 µg/mL and the MIC [6] was greater than 50 µg/mL. It also gave an MIC [7] greater than 50 µg/mL, an MIC [8] of 3.13 µg/mL (≈ 4.01 µM) and an MIC [9] of 3.13 µg/mL (≈ 4.01 µM). The MIC [10] was 3.13 µg/mL (≈ 4.01 µM), the MIC [11] was 3.13 µg/mL (≈ 4.01 µM) and the MIC [12] was 6.25 µg/mL (≈ 8 µM). The MIC [13] was 6.25 µg/mL (≈ 8 µM), the MIC [14] was 3.13 µg/mL (≈ 4.01 µM) and the MIC [15] was 6.25 µg/mL (≈ 8 µM). The MIC [16] was 3.13 µg/mL (≈ 4.01 µM), the MIC [17] was 12.5 µg/mL (≈ 16 µM) and the MIC [18] was 12.5 µg/mL (≈ 16 µM). The MIC [19] was 6.25 µg/mL (≈ 8 µM), the MIC [20] was 12.5 µg/mL (≈ 16 µM) and the “fractional inhibitory concentration index (FICI)” value [21] was 0.63. For the same compound, the “fractional inhibitory concentration index (FICI)” value [22] was 0.81, the “fractional inhibitory concentration index (FICI)” value [23] was 0.29 and the “fractional inhibitory concentration index (FICI)” value [24] was 0.91. The “fractional inhibitory concentration index (FICI)” value [25] was 0.91, the “fractional inhibitory concentration index (FICI)” value [26] was 0.64 and the Activity [27] was “Dose-dependent effect”. The Activity [28] was 99.9%, the Ratio [29] was 2 and the MIC [30] was 3.13 µg/mL (≈ 4.01 µM). The MIC [31] was 6.25 µg/mL (≈ 8 µM), the viability at 4 h [32] was greater than 99% and the Activity [33] was “Active”. It also gave an Activity [34] of 55.4%, an Activity [35] of 25.8% and an MIC [36] greater than 50 µg/mL. The MIC [37] was greater than 50 µg/mL.
